The source made the active and inactive calls.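 The calls were made as follows: active = cell viability under 70% at any tested concentration, a measure not printed in our tables; inactive = the rest.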

In this experiment the test system is HEp-2 viability, ATP luminescence. As to the kind of experiment: viability loss in uninfected HEp-2 cells – cell-based, ATP luminescence, purified and synthesized compounds, cytotoxicity control for RSV inhibitor project, dose response (AID 488976). In short, it runs like this:
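System: HEp-2 cells without virus / Compound dosing: 8 twofold steps, 0.39–50 µM, 0.5% DMSO / Times: 6 days with compound at 37 °C / Detection: CellTiter-Glo luminescence / Benchmarks: cell-only wells without compound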
A word on the CC50: it is the concentration at which the toxic effect on the cells reaches its halfway point. As for `Cc1ccc(NC(=O)C2CCCN2S(=O)(=O)c2cccc3ccccc23)c(C)c1` (configuration not stated), the CC50 is 17.8 µM.
Under `Cc1ccc(NC(=O)C2CCCN2S(=O)(=O)c2cccc3cnccc23)c(C)c1` (configuration not stated) stands > 50 µM (inactive); under `Cc1ccc(NC(=O)C2CCCN2C(=O)c2ccccc2)c(C)c1` (configuration not stated), > 50 µM (inactive); under `Cc1ccc(NC(=O)[C@@H]2CCCN2S(=O)(=O)c2cccc3cccnc23)c(C)c1`, 38.9 µM.
Turning to `Cc1csc(NC(=O)c2cccnc2)n1`, the CC50 was > 50 µM (inactive).
Then `Cc1ccc(NC(=O)C2CCCN2Cc2cccc3cccnc23)c(C)c1` (configuration not stated), with 13.3 µM; and `Cc1ccc(NC(=O)C(C)NS(=O)(=O)c2cccc3cccnc23)c(C)c1` (configuration not stated), with > 50 µM (inactive); and `CSc1ncccc1C(=O)Nc1nc(C(C)(C)C)cs1`, with 28.7 µM.
For the compound `O=C(Nc1ccc(C(F)(F)F)cc1[N+](=O)[O-])O[C@H]1[C@H](Cc2ccccc2)NS(=O)(=O)[C@H]2C[C@@H]3C=C[C@]12O3`, the CC50 is 22.1 µM.
Under `Cc1ccc(NC(=O)[C@H]2CCCN2S(=O)(=O)c2cccc3cccnc23)c(C)c1` stands 38 µM; under `Cc1ccc(NC(=O)C2CCCN2S(C)(=O)=O)c(C)c1` (configuration not stated), > 50 µM (inactive).
Under `Cc1ccc(NC(=O)C2CCCN2C(=O)c2cccc3cccnc23)c(C)c1` (configuration not stated) stands > 50 µM (inactive); under `CSc1ncccc1C(=O)Nc1nc(C)cs1`, > 50 µM (inactive); under `Cc1ccc(NC(=O)C2CCCN2S(=O)(=O)c2ccc3ncccc3c2)c(C)c1` (configuration not stated), > 50 µM (inactive).
Under `Cc1ccc(NC(=O)C2CCCN2S(=O)(=O)c2ccccc2)c(C)c1` (configuration not stated) stands > 50 µM (inactive).
For `Cc1ccc(NC(=O)CNS(=O)(=O)c2cccc3cccnc23)c(C)c1`, the CC50 was > 50 µM (inactive).
Consider `Cc1ccc(NC(=O)C2CCCN2S(=O)(=O)c2cccc3cccnc23)c(C)c1` (configuration not stated), for which the CC50 is 40.5 µM.

For the origin of these results see PubChem BioAssay AID488976 (Southern Research Specialized Biocontainment Screening …, 2010).
